Screens: PubChem BioAssay, The Scripps Research Institute Molecular Screening Center
DDE Tn6 FP inh – inhibitors of Tn6 peptide binding to fibrin DD(E), primary screen, biochemical, fluorescence polarization, human fibrin, Tn6 probe. 0.21% of 370,000 active. inhibition, % at 8.3 µM. Fibrin DD(E) TRITC-Tn6 fluorescence polarization displacement. Fibrinogen beta chain (Homo sapiens), P02675. AID 720509, 2013;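 active means inhibition above a per-campaign cutoff: mean of compounds within control limits plus 3 SD, cut at about 15% in these data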;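 further: 0% = median of all compound wells on the plate and 100% = blocking peptide control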
DDE Tn7 FP inh – inhibitors of Tn7 peptide binding to fibrin DD(E), primary screen, biochemical, fluorescence polarization, human fibrin, Tn7 probe; Fibrinogen beta chain (Homo sapiens), P02675; FP displacement of FITC-Tn7 peptide from fibrin DD(E); 0% = median of compound wells per plate; inhibition, % at 8.3 µM; 0.13% of 370,000 active;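 active means inhibition above the mean of compounds falling within the control limits plus 3 SD of them, cut at about 14% in these data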;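 further: 0% = plate median of compound wells and 100% = 10 µM Aha-Tn7 peptide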
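Assay system: Human clot-derived fibrin DD(E) complex | Buffer or medium: Tris/NaCl/CaCl2 buffer, pH 7.8 | Repeats: One replicate per compound | Benchmarks: Aha-Tn7 high control | Measure: % inhibition scaled between sample-field median and high-control FP | Schedule: 10 min plus 3 h, room temperature | Signal: Fluorescence polarization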
DNA FID counter – compounds displacing fluorescent DNA intercalator, primary screen, artefact control for HCV NS3 helicase inhibitor project, biochemical, FID fluorescence; DNA fluorescent intercalator displacement; AID 1845, 2009; 0.17% of 290,000 active; inhibition, % at 7.9 µM; in the data active means inhibition above about 37%;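 further: 0% = vehicle and 100% = reference compound; higher means more ethidium bromide displaced from hairpin DNA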
PLC-gamma1 inh – PLC-gamma1 enzyme inhibitors, primary screen, biochemical, fluorescence, purified enzyme. 1-phosphatidylinositol 4,5-bisphosphate phosphodiesterase gamma-1 (Homo sapiens), P19174. inhibition, % at 12.2 µM. 0.84% of 370,000 active. AID 720700, 2013. fluorogenic substrate; in the data active means inhibition above about 9.5%
PLC-beta3 inh – human PLC-beta3 inhibitors, primary screen, biochemical, fluorescence | 0.18% of 370,000 active | AID 720704, 2013 | 1-phosphatidylinositol 4,5-bisphosphate phosphodiesterase beta-3 (Homo sapiens), Q01970 | inhibition, % at 12.2 µM | Purified PLC-beta3, fluorogenic substrate; in the data active means inhibition above about 11%;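 further: 0% = median of compound wells on plate and 100% = full blocker control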
DDE Tn6 FP ctr – counter-screen hit for Tn6 peptide-fibrin DD(E) binding disruption. shares compounds with DDE Tn6 FP inh. TRITC-Tn6 fluorescence polarization displacement; 0% = median of compound wells, not DMSO. inhibition, % at 8.3 µM. 2% of 680 active;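 active means inhibition above the mean of test compounds lying between the control limits plus 3 SD of those, cut at about 14% in these data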;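 further: 0% = median of compound wells and 100% = wells with Aha-Tn7 blocking peptide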
Tn6 DDE conf – inhibitors of Tn6 peptide binding to fibrin DD(E), confirmation, biochemical, fluorescence polarization, human fibrin, Tn6 probe | shares compounds with DDE Tn6 FP inh | FP displacement of TRITC-Tn6 peptide from DD(E); 0% = per-plate median of test wells | inhibition, % at 8.3 µM | 10% of 680 active | AID 720631, 2013;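 active means inhibition above the mean of compounds lying within the control limits plus 3 SD, cut at about 16% in these data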;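 further: 100% = high control wells holding a competing inhibitor peptide at 10 µM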
An asterisk follows results filed as active; i = inactive; x = no result given. Most compounds without a hit are left out; they make up all but 1.4% or so of the library.

SMILES | DDE Tn6 FP inh | DDE Tn7 FP inh | DNA FID counter | PLC-gamma1 inh | PLC-beta3 inh | DDE Tn6 FP ctr | Tn6 DDE conf
CCOC(=O)c1[nH]c2ccc(OC)cc2c1NS(=O)(=O)c1ccc(Cl)s1 | 4 | -1 | -4 | -2 | -4 | x | x
O=C(CO/N=C/c1c(Cl)cccc1Cl)NNC(=O)c1ccc(Cl)cc1 | -1 | -3 | -16 | 0 | 0 | x | x
CCC1CCCCN1CCCNC(=O)C1CCCN(c2nn3c(=O)cc(C)nc3s2)C1 (configuration not stated) | 4 | -4 | 7 | 3 | 1 | x | x
Cc1ccc(CNC(=O)CO/N=C/c2ccc(C(C)(C)C)cc2)cc1 | 5 | 8 | -18 | 2 | -3 | x | x
COc1ccc(/C=C\C(=O)NCc2ccc3c(c2)cc(C)n3C)cc1OC | 30* | -1 | -48 | -80 | -105 | 1 | 5
CCOc1ccc2noc3c2c1C(=O)c1ccccc1-3 | 41* | -9 | 2 | -170 | -248 | 53* | 10
Cc1ccc(NS(=O)(=O)c2ccc(Cl)c(C(=O)Nc3ccccc3-c3nc4ccccc4[nH]3)c2)cc1C | 16* | -5 | 6 | -281 | -319 | 8 | 3
CC1=[N+](C)c2ccc3ccccc3c2C1(C)C | 55* | -2 | -2 | -14 | -14 | -1 | 8
CCCS(=O)(=O)N1CCN(C(=O)c2ccc(-c3ccccc3)cc2)CC1 | 15* | 11 | -25 | -2 | 1 | -4 | -7
COC(=O)c1ccc(CO/N=C2\CCCc3nonc32)cc1 | -5 | 0 | -8 | -5 | -12 | x | x
COc1ccc(C2=Nn3c(nnc3-c3ccncc3)SC2)cc1OC | 19* | -4 | -22 | -4 | -5 | -2 | -6
CN(C)c1ccc(/C=C/C=C2/SC(=S)N(c3ccccc3)C2=O)cc1 | 31* | -2 | -9 | -25 | -29 | 7 | 59*
O=C(Cc1ccccc1)NC(NNc1ccccc1)(C(F)(F)F)C(F)(F)F | 15* | -3 | 0 | -1 | 3 | 14* | 7
C/C(=N\NC(=O)COc1cccc(Cl)c1)c1ccc2c(c1)OCCO2 | -3 | -1 | -1 | -5 | -3 | x | x
O=C(Cn1cc2c(n1)CCCCC2)Nc1c(F)cc(F)cc1Br | 17* | 2 | -15 | 1 | -4 | -1 | -5
O=c1ccc2c(-c3ccccc3)c3ccc(O)cc3oc-2c1 | 68* | -7 | -18 | i | i | 53* | 38*
c1ccc(-c2ccc(C3CCCN3)cc2)cc1 (configuration not stated) | 16* | 3 | -3 | 1 | -1 | 0 | -2
Cc1c(Br)c([N+](=O)[O-])nn1C(C)C(=O)NCc1cccs1 (configuration not stated) | -3 | 2 | 1 | 4 | 1 | x | x
CCOC(=O)NC(=O)CSc1nc(C)cc(C(F)(F)F)c1C#N | 15* | 9 | -2 | -38 | -40 | 5 | 1
C[C@@H]1CN([C@H](C)CO)C(=O)c2cc(NC(=O)Nc3ccc(C(F)(F)F)cc3)ccc2O[C@H]1CN(C)S(=O)(=O)c1ccccc1 | 48* | -4 | x | 3 | 5 | 14* | 3
CC1Cn2c(CCc3ccccc3)nnc2S1 (configuration not stated) | -4 | -2 | -1 | 0 | -2 | x | x
Cc1cc(Sc2nc(NC(C)(C)C)nc(N3CCOCC3)n2)nc(Cl)n1 | 17* | 0 | 0 | 3 | 4 | 5 | -1
